DNA FID counter: counter-screen for HCV NS3 helicase inhibitors: DNA intercalator displacement; DNA fluorescent intercalator displacement, fluorescence; inhibition, % at 7.9 µM; 290,000 compounds, 0.17% hits; AID 1845; in the data active means inhibition above about 37%;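 further: 0% = vehicle and 100% = reference compound; higher means more ethidium bromide displaced from hairpin DNA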
TRPC4 PAM: TRPC4 (mouse) allosteric potentiation | HEK293 TRPC4beta/mu-opioid, DAMGO EC20, Fluo-4 Ca2+ flux; stronger effect = higher value | B-score at 10 µM | 310,000 compounds, 0.42% hits | AID 2227;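 active means B-score of calcium response area above 5 SD of library B-scores, with initial fluorescence ratio within 5 SD of library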;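 further: B-score of integrated fluorescence ratio over time as area under calcium response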
TRPC6 act: mouse TRPC6 channel activation. AID 2550. HEK293-TRPC6 membrane potential dye fluorescence; stronger effect = higher value. B-score at 10 µM. Q61143. 310,000 compounds, 0.13% hits;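 active means B-score of the integrated fluorescence ratio above library mean plus 3 SD, and starting fluorescence ratio within library mean plus 5 SD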;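 further: higher score means more depolarization so channel activation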
TRPC4 block: inhibitors of mouse TRPC4 channel. 300,000 compounds, 0.39% hits. B-score at 10 µM. HEK293 TRPC4beta/mu-opioid, DAMGO-evoked Fluo4 calcium flux; stronger effect = lower value;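 active means B-score over 3 SD under the library average, no early fluorescence shift, positive overall ratio signal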
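Material: HEK293 cells with stable TRPC4beta plus mu-opioid receptor expression; probe or stimulus: DAMGO in two steps, submaximal then maximal; technique: Fluo4 calcium fluorescence by kinetic imaging, 5 s 1 Hz baseline; measure: integrated fluorescence ratio relative to baseline, converted to per-well B score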
TRPC6 inh: inhibitors of mouse TRPC6 channel; B-score at 10 µM; HEK293-TRPC6, membrane potential dye, ACh-evoked depolarization; stronger effect = lower value; AID 2553; 310,000 compounds, 1.1% hits; Q61143;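 active means B-score under library mean minus 3 SD, initial fluorescence not abnormally high, positive integrated signal ratio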;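 further: B-score derived from integrated fluorescence ratio over the kinetic read; more negative B-score means stronger inhibition of depolarization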
TRPC4 act: TRPC4 (mouse) channel activation; Q9QUQ5; HEK293 TRPC4beta/mu-opioid, Fluo4 calcium fluorescence; stronger effect = higher value; AID 2237; B-score at 10 µM; 310,000 compounds, 0.49% hits;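 active means B-score above 5 SD of library B-scores, and initial fluorescence ratio not above library mean plus 5 SD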;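 further: positive B-score marks a calcium rise read as TRPC4 activation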
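System – HEK293 cells stably co-expressing mouse TRPC4beta and mu-opioid receptor · Signal – Fluo4 calcium-sensitive dye fluorescence, kinetic, 1 Hz baseline · Benchmarks – buffer (low) and maximal DAMGO (high) · Read-out – B score of integrated fluorescence ratio per well · Incubation – dye loading 45 min room temperature, 110 s kinetic read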
TRPC4 sel inh 2: second check of whether TRPC6 inhibitors also affect mouse TRPC4; inhibition, % at 10 µM; shares compounds with TRPC6 inh; 920 compounds, 42% hits; HEK293 TRPC4/MOR, membrane potential dye fluorescence; channel activated by saturating DAMGO dose;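 active means compounds whose fluorescence signal differed from control wells by over 3 SD, either direction, in both duplicate plates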
TRPC4 spec: mouse TRPC4 off-target activity of TRPC6 inhibitors; shares compounds with TRPC6 inh; 920 compounds, 61% hits; AID 2777; activity change, negative = inhibition, % at 10 µM; HEK293 TRPC4/mu-opioid, membrane potential fluorescence;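 active means rise or fall in signal beyond 3 SD of buffer-only wells in both replicate plates, either sign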;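 further: integrated kinetic ratio of fluorescence range over baseline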
HEK293 MPD ctr 2-1: second check of TRPC6 inhibitor effects in parental HEK293 cells; shares compounds with TRPC6 inh; parental HEK293 membrane potential dye fluorescence; maximal acetylcholine challenge after compound addition; signal change vs control, % at 10 µM; 920 compounds, 31% hits; AID 2779;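 active means membrane potential signal moving either way by over 3 SD of the maximum-effect control, in both duplicate plates, meaning non-specific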
HEK293 MPD ctr-1: counter-screen for TRPC6 inhibitors: effect in parental HEK293 cells. shares compounds with TRPC6 inh. parental HEK293 membrane potential dye fluorescence. membrane potential signal change, % at 10 µM. 920 compounds, 60% hits;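 active means membrane potential signal shifting up or down by more than 3 SD of buffer-only wells, on both duplicate plates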
HEK293 MPD ctr-2: checks TRPC6 modulator effects in parental HEK293 cells. 2,400 compounds, 51% hits. AID 488924. membrane potential signal change, % at 10 µM. shares compounds with TRPC6 inh. membrane potential dye fluorescence;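 active means membrane potential signal moves up or down beyond 5 SD from buffer-only wells, on both duplicate plates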
HEK293 MPD ctr 2-2: second counter-screen for TRPC6 modulators: effect in parental HEK293 cells | shares compounds with TRPC6 inh | membrane potential dye fluorescence; after compound, maximal acetylcholine stimulation | inhibition, % at 10 µM | 2,400 compounds, 14% hits | AID 488926;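 active means membrane potential signal drops by more than 5 SD from the mean control signal, in both duplicate plates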;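 further: plate controls were acetylcholine ECmax control wells for no effect and buffer only wells for full effect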
TRPC4/MOR mod: mouse TRPC4 off-target activity of TRPC6 modulators; shares compounds with TRPC6 inh; HEK293 TRPC4/mu-opioid, membrane potential fluorescence; percent change from control (negative = decrease, positive = increase), % at 10 µM; 2,400 compounds, 69% hits; AID 488927;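 active means membrane potential signal moved up or down beyond 5 SD of buffer control wells, in both duplicate plates, actives on both sides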;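 further: plate controls were assay buffer wells for no effect and DAMGO maximal-effect wells for full effect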
TRPC4 ctr inh 2: second check of whether TRPC6 modulators also affect mouse TRPC4 | HEK293 TRPC4/mu-opioid, membrane potential dye fluorescence; stimulated with maximal-effect DAMGO | 2,400 compounds, 55% hits | inhibition, % at 10 µM | shares compounds with TRPC6 inh;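 active means drop in membrane potential signal beyond 5 SD of the control wells in both duplicate plates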;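 further: TRPC4 counter screen for TRPC6 hits run under conditions tuned for TRPC6 not TRPC4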
TRPC6 inh conf: mouse TRPC6 inhibitor confirmation | shares compounds with TRPC6 inh | HEK293-TRPC6, membrane potential dye, ACh-evoked depolarization | inhibition, % at 10 µM | 3,300 compounds, 43% hits | AID 488960;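 active means fluorescence ratio falls more than 5 SD below the full-stimulation control mean, in both duplicate runs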;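 further: integrated fluorescence ratio of peak minus minimum over baseline after agonist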
TRPC6 act confirm: mouse TRPC6 activator confirmation; shares compounds with TRPC6 inh; HEK293-TRPC6 membrane potential dye fluorescence, FDSS; activation, % at 10 µM; 2,800 compounds, 11% hits; AID 488961;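 active means ratio signal rise beyond 5 SD above unstimulated control wells' mean, seen in both duplicate runs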;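 further: plate controls were buffer EC0 wells for no effect and acetylcholine ECmax response for full effect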
* = called active by the depositor; i = inactive; / = no result given; + = active, no number. Shown are actives, neighbours in structure and some others; about 2.3% of the full set was active somewhere.

SMILES	DNA FID counter	TRPC4 PAM	TRPC6 act	TRPC4 block	TRPC6 inh	TRPC4 act	HEK293 MPD ctr-2	HEK293 MPD ctr 2-2	TRPC4/MOR mod	TRPC4 ctr inh 2	TRPC6 inh conf	TRPC6 act confirm	others
CC(=O)Nc1ccc(OCc2nnc(-c3ccc(Cl)cc3)o2)cc1	-11	i	i	i	-6.3*	i	i	i	i	i	i	i
Cc1ccc(OCC(O)CNCc2ccccc2)cc1C (configuration not stated)	11	i	i	i	-5.1*	i	132%*	i	19%*	46%*	i	/
CCN(CC)CCN1c2ccccc2Sc2ccccc21	23	i	i	-6*	-6.2*	i	92%*	i	49%*	64%*	55%*	/
CCN(CC)CCN(C(=O)c1ccc2c(c1)OCCO2)c1nc2cc3c(cc2s1)OCO3	17	i	i	i	-5.8*	i	i	i	-23%*	84%*	50%*	i
Cc1cccc(/C=N/NC(=O)c2cccc(NC(=O)c3ccccc3)c2)n1	-22	i	i	i	i	i	/	/	/	/	/	/
O=C(c1cccs1)N1CCN(c2nc3ccccc3s2)CC1	-21	i	i	i	i	i	/	/	/	/	/	/
CSCc1cc(N(C)c2ccccc2)nc(-c2ccccn2)n1	-23	i	i	i	-7.2*	i	/	/	/	/	i	i	TRPC4 sel inh 2=i;TRPC4 spec=i;HEK293 MPD ctr 2-1=i;HEK293 MPD ctr-1=i
Cc1cccc(C(=O)NC(=S)NNC(=O)c2ccc(Cl)cc2)c1	-17	i	i	i	i	i	/	/	/	/	/	/
N=c1sccn1CC(=O)Nc1ccc(Cl)cc1[N+](=O)[O-]	4	i	i	i	i	i	/	/	/	/	/	/
CCOc1ccc(CNC(=O)Cn2ccc3cc(S(=O)(=O)N4CCCC4)ccc32)cc1	-25	i	i	i	i	i	/	/	/	/	/	/
COC(=O)c1ccccc1NC(=O)C1CCCC1	-5	i	i	i	i	i	/	/	/	/	/	/
COC(=O)c1ccc(/C=N/OCC(=O)NC2CCCCCCC2)cc1	-15	i	i	i	-9.1*	i	/	/	/	/	i	/	TRPC4 sel inh 2=i;TRPC4 spec=3.9%*;HEK293 MPD ctr 2-1=i;HEK293 MPD ctr-1=3.9%*
CC(=O)OC1COC(OC2C(O)C(C)OC(OC3C(OC4CCC5(C)C(CCC6(C)C5CC=C5C7CC(C)(C)CCC7(C(=O)O)CCC56C)C4(C)CO)OCC(O)C3O)C2O)C(O)C1OC(C)=O (configuration not stated)	-42	/	/	/	/	/	/	/	/	/	/	/
O=C(Nc1ccc(S(=O)(=O)N2CCCCC2)cc1)C1CCCO1 (configuration not stated)	-6	i	i	i	i	i	/	/	/	/	/	/
CC(=O)c1ccc(NC(=O)Nc2ccc(S(=O)(=O)N3CCCC3)cc2)cc1	-20	i	i	i	i	i	/	/	/	/	/	/
COC(=O)c1ccc(C(=O)N=c2sccn2C)cc1	-11	i	i	i	i	i	/	/	/	/	/	/
O=C(CCN1CCN(S(=O)(=O)c2cccc([N+](=O)[O-])c2)CC1)Nc1ccccc1F	-16	i	i	i	i	i	/	/	/	/	/	/
CCOc1ccc(NC(=O)CCC(=O)c2ccc(F)cc2)cc1	-11	i	i	i	i	i	/	/	/	/	/	/
Cc1ccc(C(=O)c2ccc(C)cc2)cc1	0	i	i	i	i	i	/	/	/	/	/	/
CCN1CCN(c2cc(C)c3cc(NC(=O)c4cccs4)ccc3n2)CC1	18	i	i	i	-5.3*	i	i	i	i	i	i	i
CSc1ccc(S(=O)(=O)N2CCN(Cc3ccc4c(c3)OCO4)CC2)cc1	-9	i	i	i	-5*	i	i	i	i	i	40%*	i
C#CCn1cc(Cl)cc(C(=O)Nc2ccccc2)c1=O	-6	i	i	i	-7.1*	i	/	/	/	/	i	i	TRPC4 sel inh 2=i;TRPC4 spec=i;HEK293 MPD ctr 2-1=i;HEK293 MPD ctr-1=i
Cc1ccccc1NC(C)C(=O)N/N=C/c1ccccc1OCc1cccc(Br)c1 (configuration not stated)	-16	i	i	i	-5.2*	i	i	i	i	i	i	i
CC(=O)C1C(=O)c2c(cccc2[N+](=O)[O-])C1=Nc1ccc(S(N)(=O)=O)cc1 (configuration not stated)	5	i	i	i	-9.7*	i	-250%*	i	-51%*	52%*	i	i
O=C(CN1C(=O)NC2(CCCC2)C1=O)Nc1ccc(C(F)(F)F)cc1	-6	i	i	i	i	i	/	/	/	/	/	/
Cn1c(=O)c(C(=O)Nc2ccccc2S(N)(=O)=O)c(O)c2ccccc21	-17	i	i	i	i	i	/	/	/	/	/	/

Screens (PubChem)
